Assay results from ChEMBL document CHEMBL1124753, “Hydroxyethylamine analogues of the p17/p24 substrate cleavage site are tight-binding inhibitors of HIV protease” (J Med Chem, 1990).
*1 amine or outer side, *2 acyl side, *3 side chain or, on linkers, in order; H or OH if unused. Where a SMILES comes first, the peptide text is derived from it. [ ]: non-standard residue; d: D form. The star is where a group is joined. Phe(ψ(S)CH(OH)CH2N)Pro = O=C([C@@H]1CCCN1C[C@H](O)[C@H](Cc1ccccc1)N[*:1])[*:2]; Ahppa(3S,4S) = O=C(C[C@H](O)[C@H](Cc1ccccc1)N[*:1])[*:2]; X1 = CC(C)C[C@H](N[*:1])[C@@H](O)CN1CCC[C@H]1C(=O)[*:2]; X2 = O=C([C@@H]1CCCN1C[C@H](Cc1ccccc1)N[*:1])[*:2]; Sta = CC(C)C[C@H](N)[C@@H](O)CC(=O)O; Boc = CC(C)(C)OC(=O)*

target: T1, Human immunodeficiency virus type 1 protease (Human immunodeficiency virus 1, UniProt Q72874); experiment: Inhibition of HIV protease at pH 6.4, 37 degree C

| SMILES | Ki [µM] |
| --- | --- |
| CC[C@@H](C)[C@H](NC(=O)[C@@H]1CCCN1C[C@@H](O)[C@H](Cc1ccccc1)NC(=O)[C@H](CC(N)=O)NC(=O)[C@H](CC(C)C)NC(C)=O)C(=O)N[C@H](C(=O)OC)C(C)C | 0.021 |
| COC(=O)[C@@H](NC(=O)[C@@H](NC(=O)CNC[C@H](O)[C@H](Cc1ccccc1)NC(=O)[C@H](C)NC(=O)[C@H](C)N)C(C)C)C(C)C | 0.018 |
| CC[C@H](C)[C@H](NC(=O)[C@H](Cc1ccccc1)NC[C@H](O)[C@H](Cc1ccccc1)NC(=O)OC(C)(C)C)C(=O)N[C@@H](Cc1ccccc1)C(=O)OC | 0.0006 |
| CC[C@H](C)[C@H](NC(=O)[C@@H]1CCCN1C[C@H](O)[C@H](CC(C)C)NC(=O)[C@H](CC(N)=O)NC(=O)[C@H](CC(C)C)NC(C)=O)C(=O)N[C@H](C(=O)OC)C(C)C (Ac-LN[X1]IV-OMe) | 0.021 |
| CC[C@H](C)[C@H](NC(=O)[C@@H]1CCCN1C[C@H](O)[C@H](Cc1ccccc1)NC(=O)[C@H](CC(N)=O)NC(=O)[C@H](CC(C)C)NC(=O)[C@H](CO)NC(C)=O)C(=O)OC (Ac-SLN[Phe(ψ(S)CH(OH)CH2N)Pro]I-OMe) | 0.42 |
| CC[C@H](C)[C@H](NC(=O)[C@@H]1CCCN1C[C@H](O)[C@H](Cc1ccccc1)NC(=O)[C@H](CC(N)=O)NC(=O)[C@H](CC(C)C)NC(=O)[C@H](CO)NC(C)=O)C(=O)N[C@H](C(=O)OC)C(C)C (Ac-SLN[Phe(ψ(S)CH(OH)CH2N)Pro]IV-OMe) | 0.00066 |
| CC[C@H](C)[C@H](NC(=O)C[C@H](O)[C@H](CC(C)C)NC(=O)[C@H](CC(N)=O)NC(=O)[C@H](CC(C)C)NC(=O)[C@H](CO)NC(C)=O)C(=O)N[C@H](C(=O)OC)C(C)C (Ac-SLN[Sta]IV-OMe) | 1.06 |
| COC(=O)[C@@H](NC(=O)[C@@H](NC(=O)C[C@H](O)[C@H](Cc1ccccc1)NC(=O)[C@H](CC(N)=O)NC(=O)[C@H](CCC(N)=O)NC(=O)[C@H](CO)NC(C)=O)C(C)C)C(C)C (Ac-SQN[Ahppa(3S,4S)]VV-OMe) | 39 |
| CC(=O)N[C@@H](CO)C(=O)N[C@@H](CCC(N)=O)C(=O)N[C@@H](CC(N)=O)C(=O)N[C@@H](Cc1ccccc1)CN1CCC[C@H]1C(=O)N[C@H](C(=O)N[C@H](C(N)=O)C(C)C)C(C)C (Ac-SQN[X2]VV-NH2) | 13 |
| CC[C@H](C)[C@H](NC(=O)C[C@H](O)[C@H](Cc1ccccc1)NC(=O)[C@H](CC(N)=O)NC(=O)[C@H](CC(C)C)NC(=O)[C@H](CO)NC(=O)OC(C)(C)C)C(=O)N[C@H](C(=O)OC)C(C)C (Boc-SLN[Ahppa(3S,4S)]IV-OMe) | 2.64 |

target: T1, Human immunodeficiency virus type 1 protease; experiment: Inhibitory activity against HIV Protease was measured at pH 6.4 and 37 degrees C
Summary of the method: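 Recombinant HIV protease expressed in E. coli; substrate Ac-Thr-Ile-Met-Gln-Arg-NH2 varied 0.5–10 mM. Inhibitor added in DMSO (final 1–3%), preincubated with enzyme 10 min before substrate started the reaction. Initial rates by HPLC and fluorometric assays. Ki from fitting initial velocities to the competitive inhibition equation; each is the average of three or more independent determinations.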

| SMILES | Ki [µM] |
| --- | --- |
| CC[C@H](C)[C@H](NC(=O)[C@@H]1CCCN1C[C@H](O)[C@H](CC(C)C)NC(=O)[C@H](CC(N)=O)NC(=O)[C@H](CC(C)C)NC(C)=O)C(=O)OC | > 10 |
| CC[C@H](C)[C@H](NC(=O)C[C@H](O)[C@H](Cc1ccccc1)NC(=O)[C@H](CC(N)=O)NC(=O)[C@H](CC(C)C)NC(=O)[C@H](CO)NC(C)=O)C(=O)N[C@H](C(=O)OC)C(C)C (Ac-SLN[Ahppa(3S,4S)]IV-OMe) | 8 |
| CC[C@H](C)[C@H](NC(=O)[C@@H]1CCCN1C[C@H](O)[C@H](CC(C)C)NC(=O)[C@H](CC(N)=O)NC(=O)[C@H](CC(C)C)NC(=O)[C@H](CO)NC(C)=O)C(=O)OC (Ac-SLN[X1]I-OMe) | 0.98 |
| CC[C@H](C)[C@H](NC(=O)[C@@H]1CCCN1C[C@H](O)[C@H](CC(C)C)NC(=O)[C@H](CC(N)=O)NC(=O)[C@H](CC(C)C)NC(=O)[C@H](CO)NC(C)=O)C(=O)N[C@H](C(=O)OC)C(C)C (Ac-SLN[X1]IV-OMe) | 0.118 |
